Assay results from publication PMC11808297 (RSC Advances, 2025).

What was measured:
PLC/PRF/5 = assay: Anti-proliferation assay; format: cell-based; settings: Homo sapiens, PLC-PRF-5, 48 h, read-out: IC50 against proliferation, PLC/PRF/5
In short: (§1)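 Cells thawed, grown in RPMI 1640 + 10% FBS at 37 °C, 5% CO2; used in log phase. Seeded 10 000–12000 cells/well, after 4 h test compound added at working concentrations 0.16/0.8/4/20/100 μmol L−1 in complete medium. MTT (5 mg mL−1) added for 4 h, formazan dissolved in DMSO, absorbance at 570 nm.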

HEL = assay: Anti-proliferation assay; format: cell-based; settings: Homo sapiens, 48 h, read-out: IC50 against proliferation, HEL
In short: as §1

rat thoracic aorta ring = assay: Rat aortic ring assay; settings: 5 μM, 9 days
In short: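 Thoracic aortas from 8–10 week-old male SD rats, cleaned of fibroadipose tissue, cut into 1 mm rings, embedded between Matrigel layers. Test compound in M199 added; cultured at 37 °C, 5% CO2 for 9 days with medium plus compound renewed every three days. Micro-vessels imaged by inverted microscope at 100×.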

[1] = In vivo PK study in Sprague Dawley rats; settings: male, rat, plasma
In short: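 Male SD rats, 180–220 g, acclimatised one week, fasted 12 h. Single dose i.v. infusion (jugular vein cannula sampling) or oral; blood taken predose and to 24 h (i.v. from 0.083 h, oral from 0.25 h). Plasma by centrifugation, stored −20 °C, LC-MS/MS quantitation.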

APN from porcine kidney = target: T1, APN from porcine kidney (Sus scrofa, UniProt P15145); assay: APN inhibition assay; format: biochemical
T1 sequence (P15145 1-963): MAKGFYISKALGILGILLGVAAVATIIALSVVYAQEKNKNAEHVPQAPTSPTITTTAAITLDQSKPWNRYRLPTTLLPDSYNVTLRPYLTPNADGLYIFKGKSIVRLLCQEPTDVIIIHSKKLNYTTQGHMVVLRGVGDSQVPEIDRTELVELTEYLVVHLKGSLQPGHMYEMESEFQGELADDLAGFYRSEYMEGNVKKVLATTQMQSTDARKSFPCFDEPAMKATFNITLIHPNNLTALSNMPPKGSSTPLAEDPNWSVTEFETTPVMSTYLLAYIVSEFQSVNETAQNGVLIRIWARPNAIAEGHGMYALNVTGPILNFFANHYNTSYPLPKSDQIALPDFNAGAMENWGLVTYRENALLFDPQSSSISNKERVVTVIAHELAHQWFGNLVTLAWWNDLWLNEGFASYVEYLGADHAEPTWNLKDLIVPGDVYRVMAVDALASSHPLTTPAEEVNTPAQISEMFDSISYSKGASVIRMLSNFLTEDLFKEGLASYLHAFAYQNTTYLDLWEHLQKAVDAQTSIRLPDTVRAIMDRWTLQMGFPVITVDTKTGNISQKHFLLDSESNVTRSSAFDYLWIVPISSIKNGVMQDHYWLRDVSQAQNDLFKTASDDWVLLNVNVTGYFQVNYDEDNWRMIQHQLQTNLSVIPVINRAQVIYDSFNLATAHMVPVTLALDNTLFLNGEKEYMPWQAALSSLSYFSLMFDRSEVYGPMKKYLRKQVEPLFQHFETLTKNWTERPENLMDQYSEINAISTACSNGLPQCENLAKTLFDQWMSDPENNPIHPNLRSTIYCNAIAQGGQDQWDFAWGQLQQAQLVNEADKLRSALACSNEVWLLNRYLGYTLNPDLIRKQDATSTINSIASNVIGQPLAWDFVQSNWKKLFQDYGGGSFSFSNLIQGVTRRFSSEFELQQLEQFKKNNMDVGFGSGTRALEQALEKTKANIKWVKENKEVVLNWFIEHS

HuH7 = assay: Anti-proliferation assay; format: cell-based; settings: Homo sapiens, Huh-7, 48 h, read-out: IC50 against proliferation, HuH7
In short: as §1

K562 = assay: Anti-proliferation assay; format: cell-based; settings: Homo sapiens, K562, 48 h, read-out: IC50 against proliferation, K562
In short: as §1

HEPG2 = assay: Anti-proliferation assay; format: cell-based; settings: Homo sapiens, HepG2, 48 h, read-out: IC50 against proliferation, HEPG2
In short: as §1

MDA-MB-231 = assay: Anti-proliferation assay; format: cell-based; settings: Homo sapiens, MDA-MB-231, 48 h, read-out: IC50 against proliferation, MDA-MB-231
In short: as §1

[2] = Stability in simulated gastric fluid; format: in vitro ADME; settings: 2 μM, 37 °C, pH 1.20, up to 24 h
In short: (§2)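 Test compound at 2 μM final in simulated gastric fluid (NaCl, pepsin, HCl; pH 1.20) or simulated intestinal fluid (KH2PO4, pancreatin; pH 6.8), shaken at 37 °C, 600 rpm. At 0, 1, 2, 6, 24 h quenched with cold acetonitrile containing tolbutamide/labetalol IS, centrifuged 4 °C; remaining compound by LC/MS/MS peak area ratio analyte/IS, C18 column.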

[3] = system: human umbilical vein endothelial cells (HUVECs); assay: HUVEC tubular structure formation assay; format: cell-based; settings: 5 μM, 4 h on Matrigel
[4] = Metabolic stability in mouse liver microsomes; format: in vitro ADME; settings: for CLint(liver): NADPH; for Remaining (NCF = 60 min): no co-factor
In short: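 CD-1 mouse liver microsomes in 100 mM potassium phosphate buffer, preincubated 10 min at 37 °C with NADPH (1 mM final) or without co-factor. Test compound spiked to 1 μM final; testosterone positive control. Sampled at 5, 15, 30, 45, 60 min, quenched in cold acetonitrile with tolbutamide/labetalol IS, LC-MS/MS. T1/2 and CLint from first-order kinetics.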

[5] = Stability in simulated intestinal fluid; format: in vitro ADME; settings: 2 μM, 37 °C, pH 6.8, up to 24 h
In short: as §2

[6] = mouse liver microsomes, 1 μM, 60 min

Compound: CC(C)C[C@H](NC(=O)NCc1cn(-c2ccccc2C(=O)OCn2cc(F)c(=O)[nH]c2=O)nn1)C(=O)NO [Compound 3, (5-fluoro-2,4-dioxo-3,4-dihydropyrimidin-1(2H)-yl)methyl (S)-2-(4-((3-(1-(hydroxyamino)-4-methyl-1-oxopentan-2-yl)ureido)methyl)-1H-1,2,3-triazol-1-yl)benzoate]
- IC50 (PLC/PRF/5): > 100 µM
- IC50 (HEL): 47.2 ± 19.3 µM
- Effect on micro-vessel growth of rat aortic ring (rat thoracic aorta ring): could prevent the micro-vessel growth
- Tmax ([1]; iv, 10 mg/kg): 5 min
- clearance ([1]; iv, 10 mg/kg): 12.3 mL/min/kg
- half-life ([1]; iv, 10 mg/kg): 52 ± 23.2 min
- AUC(0-inf) ([1]; po, 50 mg/kg): 510 ± 99.3 ng·h/mL
- AUC(0-t) ([1]; po, 50 mg/kg): 484 ± 119 ng·h/mL
- Cmax ([1]; po, 50 mg/kg): 337 ± 158 ng/mL
- Tmax ([1]; po, 50 mg/kg): 25 ± 8.64 min
- half-life ([1]; po, 50 mg/kg): 266 ± 246 min
- IC50 (APN from porcine kidney): 0.5 ± 0.29 µM
- APN inhibitory activity, fold more potent than bestatin (APN from porcine kidney; vs positive control bestatin): over 8 fold
- IC50 (HuH7): > 100 µM
- IC50 (K562): 25.6 ± 12.3 µM
- IC50 (HEPG2): > 100 µM
- IC50 (MDA-MB-231): > 100 µM
- Stability in simulated gastric fluid [2]: very stable
- Effect on HUVEC capillary tube formation [3]: could inhibit the capillary tube formation
- half-life at 1 μM ([4]; CD-1, mouse, liver microsomes): 94.9 min
- microsomal CLint at 1 μM ([4]; CD-1, mouse, liver microsomes): 14.6 µL/min/mg
- CLint(liver) ([4]; mouse liver microsomes, 1 μM): 57.8 mL/min/kg
- Remaining (NCF = 60 min) [4, 6]: 80.1%
- Remaining (T = 60 min) ([4]; mouse liver microsomes, 1 μM, with NADPH, 60 min): 69.4%
- Stability in simulated intestinal fluid [5]: slowly cleaved

Compound: C[C@]12CC[C@H]3[C@@H](CCC4=CC(=O)CC[C@@]43C)[C@@H]1CC[C@@H]2O [Testosterone, reference compound]
- CLint(liver) ([4]; mouse liver microsomes, 1 μM): 998.5 mL/min/kg
- Remaining (NCF = 60 min) [4, 6]: 91.0%

Compound: CC(C)C[C@H](NC(=O)[C@@H](O)[C@H](N)Cc1ccccc1)C(=O)O [Bestatin, reference compound]
- IC50 (PLC/PRF/5): > 100 µM
- IC50 (HEL): > 100 µM
- IC50 (HuH7): > 100 µM
- IC50 (K562): > 100 µM
- IC50 (HEPG2): > 100 µM
- IC50 (MDA-MB-231): > 100 µM
